# INS-1E ATP HTS – preserves ATP levels in cytokine-treated INS-1E cells; AID 488910; 20,000 compounds, 0.1% hits; INS-1E cytokine-induced death, ATP luminescence, 48 h; normalised: neutral wells 0, positive control 100; protection from cytokine-induced ATP loss, % at 10 µM;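 active = mean replicate protection from cytokine-induced ATP loss at least 50% and at least 75% of replicates each reaching 50%; inconclusive = meets only one of the two criteria, mean or replicate share; inactive = fails both the mean and replicate share criteria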
#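 Assay system: INS-1E rat cells / Quantity: 8000 cells per well / Medium: RPMI without phenol red, 5% FBS / Probe or stimulus: three-cytokine cocktail (IFN-γ, TNF-α, IL-1β) / Dosing: one compound concentration, pin transfer / Timing: 48 h co-treatment, 10 min post-lysis read / Technique: CellTiter-Glo luminescence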
# T cruzi intra – inhibitors of intracellular Trypanosoma cruzi; intracellular Trypanosoma cruzi in host cells, plate reader; activity score (inhibition), % at 5.01 µM; 22,000 compounds, 4.9% hits; AID 651903; in the data active = activity score above about 55%; inconclusive = no clear call, values can overlap the other calls;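 note: parasites and compound incubated about four days before reading; 0% = median of neutral control wells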
# A1 apoptosis 2 – compounds inhibiting A1, read as caspase activation. MEF A1-2A-BIM cells, caspase-Glo luminescence, 3 h; percent of clofoctol response, DMSO zero. caspase activation, % (concentration not given with the values). 24,000 tested, under 10 active; in the data active = caspase activation above about 5.9%; inconclusive = no clear call, values can overlap the other calls; inactive = below about 2.2%
#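 System: mouse embryonic fibroblasts co-expressing A1 and BIM (A1-2A-BIM), primed for A1 dependence; amount: 2500 cells/well; doses: 50 nL pinned compound; schedule: cells settled overnight, compound exposure 3 h at 37 °C, 5% CO2; detection: Caspase-Glo 3/7 luminescence, 1 h at room temperature; read-out: Caspase-3/7 activation, seen as rise in luminescence signal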
# * hit, by the source's call; ? = inconclusive; · = not tested or not shown. Many of the other results were omitted from the sample, so hits are more common in it than they were.
SMILES,INS-1E ATP HTS,T cruzi intra,A1 apoptosis 2
C[C@H](CO)N1C[C@H](C)[C@H](CN(C)C(=O)Nc2ccc3c(c2)OCO3)Oc2ncc(-c3cccc(C(F)(F)F)c3)cc2C1=O,·,67.3*,·
C[C@H]1CN([C@@H](C)CO)C(=O)c2cccc(NC(=O)c3ccc(-c4nccs4)cc3)c2O[C@H]1CN(C)Cc1ccc(-c2ccccc2)cc1,-48.8,66.0*,·
C[C@H](CO)N1C[C@H](C)[C@H](CN(C)S(=O)(=O)c2ccc(F)cc2)Oc2ccc(NC(=O)Nc3ccc(C(F)(F)F)cc3)cc2CC1=O,-66.8,69.3*,0.9
C[C@H]1CN([C@@H](C)CO)C(=O)Cc2cc(NC(=O)Nc3ccc(C(F)(F)F)cc3)ccc2O[C@H]1CN(C)C(=O)Nc1ccc(F)cc1,-3.2,-3.8,0.6
C[C@H]1CN([C@@H](C)CO)C(=O)c2cc(NC(=O)Nc3ccccc3)ccc2O[C@H]1CN(C)Cc1ccc2c(c1)OCO2,·,51.6*,·
C[C@@H]1CN([C@@H](C)CO)C(=O)c2cc(NC(=O)Cc3cn(C)c4ccccc34)ccc2O[C@H]1CN(C)Cc1ccc(C(=O)O)cc1,·,-3.4,·
Cc1ccc(S(=O)(=O)N(C)C[C@@H]2Oc3ccc(NC(=O)Nc4ccc(C(F)(F)F)cc4)cc3C(=O)N([C@H](C)CO)C[C@@H]2C)cc1,-58.0,25.6,-1.2
C[C@@H]1CN([C@@H](C)CO)C(=O)c2cc(NC(=O)Nc3ccc(C(F)(F)F)cc3)ccc2O[C@@H]1CN(C)C(=O)Nc1ccc(F)cc1,-48.7,57.9*,·
C[C@H]1CN([C@@H](C)CO)C(=O)Cc2cc(NC(=O)Nc3ccc(F)cc3)ccc2O[C@H]1CN(C)Cc1ccc(-c2ccccc2)cc1,-43.6,22.4,1.3
C[C@H]1CN([C@@H](C)CO)C(=O)c2cc(NS(=O)(=O)c3ccccc3)ccc2O[C@H]1CN(C)S(=O)(=O)c1ccc(Cl)cc1,0.3,-7.1,1.5
C[C@@H]1CN([C@@H](C)CO)C(=O)c2cccc(NC(=O)c3ccncc3)c2O[C@@H]1CN(C)Cc1ccc(Cl)c(Cl)c1,-8.2,67.8*,-0.5
C[C@H](CO)N1C[C@H](C)[C@@H](CN(C)Cc2ccc(Cl)c(Cl)c2)OCCCC[C@H](C)Oc2ccc(NC(=O)Nc3ccc(C(F)(F)F)cc3)cc2C1=O,·,·,-1.4
C[C@@H]1CCCCO[C@H](CN(C)C(=O)Nc2ccc(F)cc2)[C@@H](C)CN([C@H](C)CO)C(=O)c2cc(NC(=O)Nc3ccc(C(F)(F)F)cc3)ccc2O1,-31.7,62.2*,·
C[C@@H]1CN([C@H](C)CO)C(=O)c2cccc(NC(=O)CCCCCC(=O)Nc3ccccc3N)c2O[C@H]1CN(C)Cc1ccccc1,·,·,-0.6
C[C@H]1CN([C@@H](C)CO)C(=O)c2cc(NC(=O)Nc3ccc(C(F)(F)F)cc3)ccc2O[C@@H]1CN(C)S(=O)(=O)c1ccc(F)cc1,-6.9,6.3,0.3
C[C@@H]1CN([C@@H](C)CO)C(=O)c2cccc(NC(=O)c3nc4ccccc4s3)c2O[C@@H]1CN(C)Cc1ccccc1,-49.1,35.5,·
COc1ccc(S(=O)(=O)Nc2ccc3c(c2)C(=O)N([C@@H](C)CO)C[C@@H](C)[C@@H](CN(C)S(=O)(=O)c2ccc(F)cc2)O3)cc1,-2.0,9.3,·
CNC[C@H]1Oc2ccc(NC(=O)Nc3ccccc3)cc2CC(=O)N([C@H](C)CO)C[C@@H]1C,·,·,0.6
O=C(N/N=C/c1ccc2ccccc2c1)c1ccccc1O,-29.9,-24.6,-2.5
C[C@H]1CN([C@@H](C)CO)C(=O)c2cc(NS(=O)(=O)c3cccs3)ccc2O[C@H]1CN(C)Cc1ccc(C(F)(F)F)cc1,·,39.1,-0.5
COc1ccc(S(=O)(=O)N(C)C[C@H]2Oc3c(NC(=O)Nc4ccc5c(c4)OCO5)cccc3C(=O)N([C@@H](C)CO)C[C@@H]2C)cc1,7.9,6.1,·
CCCC(O)C#Cc1cnc2c(c1)C(=O)N([C@H](C)CO)C[C@H](C)[C@H](CN(C)S(=O)(=O)c1cccc(OC)c1)O2 (stereo partly specified),·,14.5,·
COc1ccc(S(=O)(=O)Nc2ccc3c(c2)CC(=O)N([C@H](C)CO)C[C@@H](C)[C@@H](CN(C)Cc2ccc(C(=O)Nc4ccccc4N)cc2)O3)cc1,-18.2,50.1,0.3
C[C@@H]1CN([C@H](C)CO)C(=O)Cc2cc(NC(=O)C3CCCCC3)ccc2O[C@@H]1CN(C)Cc1ccc(C(=O)Nc2ccccc2N)cc1,-12.6,53.6,·
C[C@@H]1CN([C@H](C)CO)C(=O)Cc2cc(NS(=O)(=O)c3cccs3)ccc2O[C@H]1CN(C)Cc1ccc(C(=O)Nc2ccccc2N)cc1,1.9,44.3,·
SMILES,INS-1E ATP HTS,T cruzi intra,A1 apoptosis 2
C[C@@H]1CN([C@H](C)CO)C(=O)Cc2cc(NC(=O)Nc3ccc(F)cc3)ccc2O[C@H]1CN(C)Cc1ccc(-c2ccccc2)cc1,-72.3,74.0*,0.9
COc1ccc(NC(=O)N(C)C[C@H]2Oc3ccc(NS(=O)(=O)c4c(C)noc4C)cc3CC(=O)N([C@@H](C)CO)C[C@@H]2C)cc1,8.8,-0.5,·
C[C@@H]1CN([C@H](C)CO)C(=O)c2cc(NS(=O)(=O)c3ccc(Cl)cc3)ccc2O[C@@H]1CN(C)Cc1ccc(-c2ccccc2)cc1,-31.5,24.4,1.0
COc1ccc(NC(=O)N(C)C[C@@H]2Oc3ccc(NS(=O)(=O)c4cccs4)cc3C(=O)N([C@@H](C)CO)C[C@H]2C)cc1,-0.5,-9.8,0.7
C[C@@H]1CN([C@@H](C)CO)C(=O)c2cccc(NC(=O)C3CC3)c2O[C@H]1CN(C)Cc1ccc(Oc2ccccc2)cc1,-68.4,63.1*,-1.4
C[C@@H]1CCCCO[C@@H](CN(C)C)[C@H](C)CN([C@H](C)CO)C(=O)c2cc(NC(=O)Nc3ccc4c(c3)OCO4)ccc2O1,·,·,0.6
C[C@@H]1CN([C@@H](C)CO)C(=O)c2cccc(NC(=O)c3nc4ccccc4s3)c2O[C@@H]1CN(C)S(=O)(=O)c1ccccc1,-40.4,60.4*,·
C[C@H](CO)N1C[C@H](C)[C@H](CN(C)C(=O)Nc2ccc(F)cc2)Oc2ncc(-c3cccc(C(F)(F)F)c3)cc2C1=O,·,50.8,-0.7
C[C@H](CO)N1C[C@H](C)[C@H](CN(C)S(=O)(=O)c2ccc(F)cc2)Oc2ncc(-c3cccc(F)c3)cc2C1=O,·,27.6,0.2
Cc1ccc(S(=O)(=O)N(C)C[C@@H]2OCCCC[C@@H](C)Oc3ccc(NS(=O)(=O)c4ccc(F)cc4)cc3C(=O)N([C@@H](C)CO)C[C@@H]2C)cc1,·,·,-1.4
C[C@@H]1CN([C@@H](C)CO)C(=O)c2cc(NS(=O)(=O)c3ccccc3)ccc2O[C@H]1CN(C)C(=O)Nc1ccc2c(c1)OCO2,1.0,11.5,1.5
C[C@H](CO)N1C[C@H](C)[C@@H](CN(C)C(=O)Nc2ccc(C(F)(F)F)cc2)OCCCC[C@H](C)Oc2ccc(NS(=O)(=O)c3ccc(Cl)cc3)cc2C1=O,·,·,-1.6
C[C@@H]1CCCCO[C@H](CN(C)C(=O)Nc2cccc3ccccc23)[C@@H](C)CN([C@H](C)CO)C(=O)c2cc(NS(=O)(=O)c3ccc(Cl)cc3)ccc2O1,-1.6,66.2*,0.1
Cc1ccc(S(=O)(=O)Nc2ccc3c(c2)C(=O)N([C@@H](C)CO)C[C@H](C)[C@@H](CN(C)C(=O)NC(C)C)OCCCC[C@H](C)O3)cc1,·,·,1.2
C[C@H](CO)N1C[C@H](C)[C@@H](CN(C)C(=O)Nc2ccc(F)cc2)Oc2ccc(N(C)C)cc2CC1=O,·,·,-1.3

# Assay outcomes: PubChem BioAssay, Broad Institute
